This is an account of results in the RNAGym collection of RNA variant scans (doi:10.1101/gad.245936.114).

B1: tRNA (parent)
chain: CUCUCGGUAGCCAAGUUGGUUUAAGGCGCAAGACUUUAAUUUAUCACUACGAAAUCUUGAGAUCGGGCGUUCGACUCGCCCCCGGGAGAUUUUUUCCUCGAGCAA

Variants at the floor of the assay were thinned out.

The data set covers variants of B1. Briefly: nonsense suppression (GFP-seq) (ratio to wild type); higher = more function; SUP4oc tRNA, yeast GFP reporter sort-seq. In a few lines:
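Sorted GFP/RFP bins of yeast were each Illumina-sequenced with a phred ≥30 cutoff; the cells held a genome-integrated ochre-suppressor tRNA variant from a library with ~3% random mutations, a galactose-driven GFP ochre reporter, and RFP. Culture was in raffinose/galactose medium containing 80 mg/L adenine. Nonsense suppression, termed GFPSEQ, is the median GFP/RFP of the bins weighted by each variant's estimated cell share per bin, relative to the unmutated parent tRNA, for variants reaching ≥100 reads and ≥30 cells.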
CUCUCGGUAGCCAAGUUGGUUUAAGGCGCAAAACUUUAAUUUAUCACUACGAAAUCUUGAGGUCGGGCGUGCGACUCACCCCCGAGAGAUUUUUUCCUCGAGCAA [G32A A62G U71G G78A G85A]: the nonsense suppression was no more than 0.026.

As to CUCUCGGUAGCCAAGUUGGUUUAAGGCGCAAAACUUUAAUUUAUCACUACGAAAUCUUGAGAUCGGGCGUUCGACGCGCCCCCGGGAGAUUUUUUCCUCGAGCAA [G32A U76G], the nonsense suppression was no more than 0.026.

On to CUCUCGGUAGCCAAGUUGGUUUAAGGCGCAAGCCUUUAAUUUAUCACUACGAAACUUUGAGAUCGUGCGUUCGACUCGGCCCCGGGAGAUUUUUUCCUCGAGCAA [A33C U55C C56U G66U C79G], for which the nonsense suppression is no more than 0.026.

CUCUCGGUAGCCAAGUUGGUUUAAGGCGCAAUACUUUAAUUUAUCACUACGAAAUGUUGAGAUCGGGCGUUCGACUCGCCCCCGGGAGAUUUUUUCCUCGAGCAA [G32U C56G]: the nonsense suppression was 0.207.

On to CUCUCGGUAGCCAAGUUGGUUUAAGGCGCAAGGCUUUAAUUUAUCACUACGAAAUCUUGAGAUCGGGCGUUCGACUCGCUCCCGGGAGAUUUUUUCCUCGAGCAA [A33G C80U], for which the nonsense suppression came to 0.0422.

In the case of CUCUCGGUAGCCAAGUUGGUUUAAGGCGCAAGCCUUUAAUUUAUCACUACGAAAUAUUGAGAUCGGGCGUUCGACUCACCCCCGGGAGAUUUUUUCCUCGAGCAA [A33C C56A G78A], the nonsense suppression was no more than 0.026.

For CUCUCGGUAGCCAAGUUGGUUUAAGGCGCAAGCCUUUAAUUUAUCACUACGAAAUCUUGAUAUCGUGCGUUCGACUCGCCCCCGGGAGAUUUUUUCCUCGAGCAA [A33C G61U G66U], the nonsense suppression is no more than 0.026.

Regarding CUCUCGGUAGCCAAGUUGGUUUAAGGCGCAAGGCUUUAAUUUAUCACUACGAAAUCUUAAGAUCGGGCGUUCGACUAGCCCCAGGGAAAUUUUUUCCUCGAGCAA [A33G G59A C77A C83A G88A], the nonsense suppression was no more than 0.026.

Turning to CUCUCGGUAGCCAAGUUGGUUUAAGGCGCAAUACUUUAAUUUAUCACUACGAAAUCUUGAGAUCGGGCGUCCGACUCGCCCCCAGGAGAUUUUUUCCUCGAGCAA [G32U U71C G84A], the nonsense suppression is no more than 0.026.

As for CUCUCGGUAGCCAAGUUGGUUUAAGGCGCAAGGCUUUAAUUUAUCACUACGAAAUCUUGAUAUCGGGCGUUCGACUCGCCCCCGGGAGAUUUUUUCCUCGAGCAA [A33G G61U], the nonsense suppression came to 0.119.

Consider CUCUCGGUAGCCAAGUUGGUUUAAGGCGCAAGGCUUUAAUUUAUCACUACGAAAUCUUGAAAUCGGGCGUUCGACUCGCCCCCGGGAGAUUUUUUCCUCGAGCAA [A33G G61A], for which the nonsense suppression was 0.0709.

Take CUCUCGGUAGCCAAGUUGGUUUAAGGCGCAAGGCUUUAAUUUAUCACUACGAAAUCUUGACAUCGGGCGUUCGACUCGCCCCCGGGAGAUUUUUUCCUCGAGCAA [A33G G61C]: the nonsense suppression stood at 0.034.

With CUCUCGGUAGCCAAGUUGGUUUAAGGCGCAAGGCUUUAAUUUAUCACUACGAAAUCUUGAGAUCGGGCGUUCGACUCGCCCCCUGGAGAUUUUUUCCUCGAGCAA [A33G G84U], the nonsense suppression was found to be 0.222.

In the case of CUCUCGGUAGCCAAGUUGGUUUAAGGCGCAACACUUUAAUUUAUCACUACGAAAUGUUGCGAUCGGGCGUUCGACUCGCCCCCGGGAGAUUUUUUCCUCGAGCAA [G32C C56G A60C], the nonsense suppression came out at 0.275.

On to CUCUCGGUAGCCAAGUUGGUUUAAGGCGCAAUACUUUAAUUUAUCACUACGAAAUCUUGAGAUCGGGCGCUCGACUCGCCCCCGGGAGAUUUUUUCCUCGAGCAA [G32U U70C], for which the nonsense suppression was no more than 0.026.

CUCUCGGUAGCCAAGUUGGUUUAAGGCGCAAUACUUUAAUUUAUCACUACGAAAGCUUGAGCUCGGGCGUUCGACUCGCCCCCGGGAGAUUUUUUCCUCGAGCAA [G32U U55G A62C]: the nonsense suppression is no more than 0.026.

As for CUCUCGGUAGCCAAGUUGGUUUAAGGCGCAUGACUUUAAUUUAUCACUACGAAAUCUUGAGAGCGGGCGUUCGACUCGCCCCCGGGAGAUUUUUUCCUCGAGCAA [A31U U63G], the nonsense suppression came to 0.0763.

CUCUCGGUAGCCAAGUUGGUUUAAGGCGCAAGGCUUUAAUUUAUCACUACGAAAUCUUGAGAUCGGGCGUUCGACUCGCCCCCGCGAGAUUUUUUCCUCGAGCAA [A33G G85C]: the nonsense suppression amounted to 0.0351.

On to CUCUCGGUAGCCAAGUUGGUUUAAGGCGCAAGCCUUUAAUUUAUCACUACGAAAUCUUGAGAUCGGGCGUGCGACUCGCCCCCGGAAGAUUUUUUCCUCGAGCAA [A33C U71G G86A], for which the nonsense suppression is no more than 0.026.

Consider CUCUCGGUAGCCAAGUUGGUUUAAGGCGCAACACUUUAAUUUAUCACUACGAAAUCUUGAGAUCGGGCGUUCGACACGCCCCCGGGAGAUUUUUUCCUCGAGCAA [G32C U76A], for which the nonsense suppression was no more than 0.026.

Regarding CUCUCGGUAGCCAAGUUGGUUUAAGGCGCAAGGCUUUAAUUUAUCACUACGAAAUCUUGAGAUCGGGCGUUCGACUCGCCCCCGGGACAUUUUUUCCUCGAGCAA [A33G G88C], the nonsense suppression was no more than 0.026.

Take CUCUCGGUAGCCAAGUUGGUUUAAGGCGCAAUACUUUAAUUUAUCACUACGAAAUCUUGAGAUCGGGCGUUCGACUCGACCCCGGGAGAUUUUUUCCUCGAGCAA [G32U C79A]: the nonsense suppression is no more than 0.026.

Consider CUCUCGGUAGCCAAGUUGGUUUAAGGCGCAAGGCUUUAAUUUAUCACUACGAAAUCUUGAGAUCGGGCGUUCGACUCGUCCCCGGGAGAUUUUUUCCUCGAGCAA [A33G C79U], for which the nonsense suppression was 0.0403.

Take CUCUCGGUAGCCAAGUUGGUUUAAGGCGCAAAACUUUAAUUUAUCACUACGAAAUCUUGAGAUCGGGCGAUAGACUCGCCCCCGGGAGAUUUUUUCCUCGAGCAA [G32A U70A C72A]: the nonsense suppression is no more than 0.026.

Consider CUCUCGGUAGCCAAGUUGGUUUAAGGCGCAAGGCUUUAAUUUAUCACUACGAAGUCUUGAGAUCGGGCGUUCGCCUCGCCCCCGGGAGAUUUUUUCCUCGAGCAA [A33G A54G A74C], for which the nonsense suppression was no more than 0.026.

Regarding CUCUCGGUAGCCAAGUUGGUUUAAGGCGCAAGGCUUUAAUUUAUCACUACGAAAUCUUGAGAUCGGGCGUUCGACUCGCCCCCGGCAGAUUUUUUCCUCGAGCAA [A33G G86C], the nonsense suppression was determined as 0.0374.

On to CUCUCGGUAGCCAAGUUGGUUUAAGGCGCAAAACUUUAAUUUAUCACUACGAAAUCUUGAGAUCGGGCGUUCGACUCGACCCCGGGAAAUUUUUUCCUCGAGCAA [G32A C79A G88A], for which the nonsense suppression was no more than 0.026.
